Assay results from ChEMBL document CHEMBL1146071, “2,4-diaminopyrimidine derivatives as potent growth hormone secretagogue receptor antagonists” (J Med Chem, 2006).

Target: T1, Growth hormone secretagogue receptor type 1 (Homo sapiens, UniProt Q92847)
Experiment: Antagonist activity at human GHS receptor by inhibition of ghrelin-induced intracellular calcium flux in CHOK cells
Format: functional, cell-based
Conditions: not given
In short: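 CHO-K cells stably expressing human GHS-R, grown in Ultra-CHO medium with 1% dialyzed FCS and 400 µg/mL G418, plated to confluency overnight. Loaded with Fluo-4 AM plus probenecid for 1-3 h in the dark at RT, then washed. On FLIPR (ex 488/em 520 nm), compound added first and read 3 min, then ghrelin added and read another 3 min. Duplicate or triplicate wells; sigmoidal fit for IC50.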

T1 sequence (Q92847 whole entry): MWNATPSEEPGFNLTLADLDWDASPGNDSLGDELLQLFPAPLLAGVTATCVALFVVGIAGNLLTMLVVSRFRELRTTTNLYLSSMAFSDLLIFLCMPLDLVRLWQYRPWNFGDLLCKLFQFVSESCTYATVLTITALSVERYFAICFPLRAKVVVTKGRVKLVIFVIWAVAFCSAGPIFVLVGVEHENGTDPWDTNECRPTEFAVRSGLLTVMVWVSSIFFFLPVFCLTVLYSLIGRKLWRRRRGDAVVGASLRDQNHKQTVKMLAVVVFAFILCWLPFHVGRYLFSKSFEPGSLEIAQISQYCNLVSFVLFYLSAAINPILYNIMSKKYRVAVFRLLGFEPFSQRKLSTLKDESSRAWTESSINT

| SMILES | IC50 |
| --- | --- |
| CCc1nc(N)nc(N)c1-c1ccc(NCc2ccc(Cl)cc2)cc1 | 1380 nM |
| N#Cc1ccc(COc2ccc(-c3c(N)nc(N)nc3COCc3ccccc3)cc2)cc1 | 3610 nM |
| CCc1nc(N)nc(N)c1-c1ccc(CNc2ccc([N+](=O)[O-])cc2)cc1 | 190 nM |
| CCc1nc(N)nc(N)c1-c1ccc(NCc2ccc(S(C)(=O)=O)cc2)c(Br)c1 | 42 nM |
| Nc1nc(N)c(-c2ccc(NCc3ccc(C(F)(F)F)cc3)cc2)c(COCc2ccccc2)n1 | 97 nM |
| CCc1nc(N)nc(N)c1-c1ccc(N(C)Cc2ccc(S(C)(=O)=O)cc2)cc1 | 32 nM |

Other lines, results leading:

| IC50 | SMILES |
| --- | --- |
| 110 nM | CCc1nc(N)nc(N)c1-c1ccc(NCc2ccc(C(C)O)cc2)cc1 (stereo unspecified) |
| 12 nM | CCc1nc(N)nc(N)c1-c1ccc(NCc2ccc(S(C)(=O)=O)cc2)cc1 |
| 85 nM | Nc1nc(N)c(-c2ccc(NCc3cc(F)c(S(=O)(=O)C(F)(F)F)c(F)c3)cc2)c(COCc2ccccc2)n1 |

System: not listed separately
Experiment: AUC in Sprague-Dawley rat at 5 mg/kg, iv
Format: ADME, organism-based, Plasma
Design: dose 5 mg/kg, route intravenous
Conditions: Sprague-Dawley, plasma
In short: (§1)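 Rats dosed at 5 mg/kg: iv for AUC (µg·h/mL), clearance (L/h·kg) and Cmax (µg/mL); oral for bioavailability unless stated otherwise. Brain (µg/g) and plasma levels taken at 1 and 8 h. Mean of n = 3.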

| AUC | SMILES |
| --- | --- |
| 2200 ng·h/mL | CCc1nc(N)nc(N)c1-c1ccc(NCc2ccc(Cl)cc2)cc1 |
| 2800 ng·h/mL | CCc1nc(N)nc(N)c1-c1ccc(NCc2ccc(S(C)(=O)=O)cc2)cc1 |
| 2700 ng·h/mL | CCc1nc(N)nc(N)c1-c1ccc(N(C)Cc2ccc(S(C)(=O)=O)cc2)cc1 |

System: not listed separately
Experiment: Plasma clearance in Sprague-Dawley rat at 5 mg/kg, iv
Format: ADME, organism-based
Design: dose 5 mg/kg, route intravenous
Conditions: not given
In short: as §1

| clearance | SMILES |
| --- | --- |
| 30 mL/min/kg | CCc1nc(N)nc(N)c1-c1ccc(NCc2ccc(Cl)cc2)cc1 |
| 15.7 mL/min/kg | CCc1nc(N)nc(N)c1-c1ccc(NCc2ccc(S(C)(=O)=O)cc2)cc1 |
| 16.5 mL/min/kg | CCc1nc(N)nc(N)c1-c1ccc(N(C)Cc2ccc(S(C)(=O)=O)cc2)cc1 |

System: not listed separately
Experiment: Half life in Sprague-Dawley rat at 5 mg/kg
Format: ADME, organism-based
Design: dose 5 mg/kg
Conditions: in vivo
In short: as §1

| half-life | SMILES |
| --- | --- |
| 5.2 h | CCc1nc(N)nc(N)c1-c1ccc(NCc2ccc(Cl)cc2)cc1 |
| 6.6 h | CCc1nc(N)nc(N)c1-c1ccc(NCc2ccc(S(C)(=O)=O)cc2)cc1 |
| 3.8 h | CCc1nc(N)nc(N)c1-c1ccc(N(C)Cc2ccc(S(C)(=O)=O)cc2)cc1 |

System: not listed separately
Experiment: Plasma concentration in Sprague-Dawley rat at 5 mg/kg after 1 hr
Format: ADME, organism-based
Design: dose 5 mg/kg
Conditions: not given
In short: as §1

| concentration at 1 h | SMILES |
| --- | --- |
| 250 ng/mL | CCc1nc(N)nc(N)c1-c1ccc(NCc2ccc(Cl)cc2)cc1 |
| 1020 ng/mL | CCc1nc(N)nc(N)c1-c1ccc(NCc2ccc(S(C)(=O)=O)cc2)cc1 |
| 1280 ng/mL | CCc1nc(N)nc(N)c1-c1ccc(N(C)Cc2ccc(S(C)(=O)=O)cc2)cc1 |

System: not listed separately
Experiment: Oral bioavailability in Sprague-Dawley rat at 5 mg/kg
Format: ADME, organism-based
Conditions: in vivo
In short: as §1

| bioavailability | SMILES |
| --- | --- |
| 76% | CCc1nc(N)nc(N)c1-c1ccc(NCc2ccc(Cl)cc2)cc1 |
| 52% | CCc1nc(N)nc(N)c1-c1ccc(NCc2ccc(S(C)(=O)=O)cc2)cc1 |
| 53% | CCc1nc(N)nc(N)c1-c1ccc(N(C)Cc2ccc(S(C)(=O)=O)cc2)cc1 |

System: not listed separately
Experiment: Concentration in Sprague-Dawley rat brain at 5 mg/kg after 8 hrs
Format: ADME, organism-based
Design: dose 5 mg/kg
Conditions: read-out: Ct
In short: as §1

| concentration at 8 h | SMILES |
| --- | --- |
| 600 ng/g | CCc1nc(N)nc(N)c1-c1ccc(NCc2ccc(Cl)cc2)cc1 |

Target: T1, Growth hormone secretagogue receptor type 1
Experiment: Displacement of [125I]ghrelin from human GHS receptor expressed in CHOK cells
Format: cell-based
Conditions: not given
In short: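 Membranes from CHO-K cells expressing human ghrelin receptor, prepared by sonication and a 60000g spin. Filtered onto PEI-soaked GF/C, washed cold, scintillation counted; percent inhibition, sigmoidal fit for IC50.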

| SMILES | IC50 |
| --- | --- |
| CCc1nc(N)nc(N)c1-c1ccc(NCc2ccc(Cl)cc2)cc1 | 310 nM |
| N#Cc1ccc(COc2ccc(-c3c(N)nc(N)nc3COCc3ccccc3)cc2)cc1 | 83 nM |
| CCc1nc(N)nc(N)c1-c1ccc(CNc2ccc([N+](=O)[O-])cc2)cc1 | 9.2 nM |
| CCc1nc(N)nc(N)c1-c1ccc(NCc2ccc(S(C)(=O)=O)cc2)c(Br)c1 | 5.7 nM |
| Nc1nc(N)c(-c2ccc(NCc3ccc(C(F)(F)F)cc3)cc2)c(COCc2ccccc2)n1 | 2.9 nM |
| CCc1nc(N)nc(N)c1-c1ccc(N(C)Cc2ccc(S(C)(=O)=O)cc2)cc1 | 3.7 nM |

Next, values leading:

| IC50 | SMILES |
| --- | --- |
| 13 nM | CCc1nc(N)nc(N)c1-c1ccc(NCc2ccc(C(C)O)cc2)cc1 (stereo unspecified) |
| 7.4 nM | CCc1nc(N)nc(N)c1-c1ccc(NCc2ccc(S(C)(=O)=O)cc2)cc1 |
| 1 nM | Nc1nc(N)c(-c2ccc(NCc3cc(F)c(S(=O)(=O)C(F)(F)F)c(F)c3)cc2)c(COCc2ccccc2)n1 |

System: not listed separately
Experiment: Cmax in Sprague-Dawley rat at 5 mg/kg, iv
Format: ADME, organism-based
Design: dose 5 mg/kg, route intravenous
Conditions: in vivo
In short: as §1

| Cmax | SMILES |
| --- | --- |
| 170 ng/mL | CCc1nc(N)nc(N)c1-c1ccc(NCc2ccc(Cl)cc2)cc1 |
| 320 ng/mL | CCc1nc(N)nc(N)c1-c1ccc(NCc2ccc(S(C)(=O)=O)cc2)cc1 |
| 430 ng/mL | CCc1nc(N)nc(N)c1-c1ccc(N(C)Cc2ccc(S(C)(=O)=O)cc2)cc1 |

System: not listed separately
Experiment: Plasma concentration in Sprague-Dawley rat at 5 mg/kg after 8 hrs
Format: ADME, organism-based
Design: dose 5 mg/kg
Conditions: not given
In short: as §1

| concentration at 8 h | SMILES |
| --- | --- |
| 110 ng/mL | CCc1nc(N)nc(N)c1-c1ccc(NCc2ccc(Cl)cc2)cc1 |

System: not listed separately
Experiment: Concentration in Sprague-Dawley rat brain at 5 mg/kg after 1 hr
Format: ADME, organism-based
Design: dose 5 mg/kg
Conditions: read-out: Ct
In short: as §1

| concentration at 1 h | SMILES |
| --- | --- |
| 2740 ng/g | CCc1nc(N)nc(N)c1-c1ccc(NCc2ccc(Cl)cc2)cc1 |
| 50 ng/g | CCc1nc(N)nc(N)c1-c1ccc(NCc2ccc(S(C)(=O)=O)cc2)cc1 |
| 40 ng/g | CCc1nc(N)nc(N)c1-c1ccc(N(C)Cc2ccc(S(C)(=O)=O)cc2)cc1 |
